Diaphorase inh: diaphorase inhibition or chemical oxidation counter-screen. diaphorase resazurin-to-resorufin fluorescence, NADH, 16 min; bacterial (C. kluyveri) enzyme, not human. AID 1217. 190,000 compounds, 0.69% hits. inhibition, % at 20 µM;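 active = primary screen inhibition at 20 µM above a set limit, cut at about 50% in these data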
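Assay system – diaphorase enzyme from Clostridium kluyveri · Amount – diaphorase 0.14 U/mL (working solution) · Times – reaction incubation of 16 min at room temperature · Controls – No-NADH positive control and DMSO neutral control · Signal – resorufin fluorescence 544/590 nm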
ROMK primary: human ROMK K+ channel modulation, primary screen | Tet-inducible ROMK, thallium flux fluorescence; actives lie on both sides | 130,000 compounds, 2% hits | B-score at 10 µM | P48048;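 active = signal ratio slope over the read window, or its plate-corrected B-score, at least 3 SD from the plate mean, either direction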;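 note: B-score of the F/F0 ratio slope over 7 to 12 s after thallium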
Target sequence (P48048 whole entry, looked up): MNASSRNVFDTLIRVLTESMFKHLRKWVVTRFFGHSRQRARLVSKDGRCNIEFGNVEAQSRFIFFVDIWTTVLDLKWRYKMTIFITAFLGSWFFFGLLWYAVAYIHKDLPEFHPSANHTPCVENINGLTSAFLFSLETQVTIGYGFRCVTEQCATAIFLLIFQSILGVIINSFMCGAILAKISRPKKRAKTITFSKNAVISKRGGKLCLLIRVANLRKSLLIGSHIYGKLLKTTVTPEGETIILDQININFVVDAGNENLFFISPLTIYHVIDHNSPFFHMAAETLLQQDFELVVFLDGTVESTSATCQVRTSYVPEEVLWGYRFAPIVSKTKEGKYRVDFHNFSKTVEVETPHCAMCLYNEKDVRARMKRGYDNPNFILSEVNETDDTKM
Lmaj promast: reduces viability of Leishmania major promastigotes | resazurin fluorescence viability | inhibition, % at 10 µM | 200,000 compounds, 9% hits; in the data active = inhibition above about 50%;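 note: promastigotes grown with compound for 44 hours at 28 °C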
Diaph act CS: counter-screen for diaphorase-based assays: diaphorase activators and chemical reducers. 190,000 compounds, 0.005% hits. activation factor at 20 µM. Diaphorase/resazurin coupled assay, resorufin fluorescence, 16 min; stronger effect = higher value; 1 = vehicle wells, 0 = NADH-free wells;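 active = diaphorase activity raised at least twofold by the compound at 20 µM; inactive = activation factor below 2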
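Material: purified diaphorase enzyme from Clostridium kluyveri; Also added: 0.114 mM NADH and 0.1 mM resazurin, final amounts; Doses: single compound dose of 20 µM, 1% DMSO final; Times: 16 min enzyme reaction, ambient temperature; Detection: resorufin fluorescence, excitation 544 nm, emission 590 nm; Measure: increased resorufin signal from activators or reducing compounds.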
Cl transport mod: modulates chloride dependent transport by human KCC2. Q9H2X9. KCC2 cells, thallium flux FluoZin-2 fluorescence. B-score of Tl+ flux slope (higher = more flux/activation; lower = inhibition) at 10 µM. 190,000 compounds, 2.2% hits. AID 1456;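 active = thallium flux slope and its plate-corrected score both differing from the plate sample mean at a set confidence after two filtering rounds, in either direction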;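 note: slope of fluorescence scaled to starting intensity during 10 to 20 s after thallium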
WT yeast gro inh: growth inhibition of WT yeast, mitochondrial fusion screen | mitochondrial fusion phenotypic screen, WT strain | inhibition, % at 10 µM | 190,000 compounds, 2.1% hits | AID 1362; in the data active = inhibition above about 58%; tested in S. cerevisiae
Of the large screens only hits and unclear results are named; the others gave an inactive call. Most compounds without a hit are left out; they make up all but 12% or so of the library.

COc1ccc(-c2c(=O)n(OCc3ccccc3[N+](=O)[O-])c3ccccc3[n+]2[O-])c(OC)c1	Diaphorase inh 51
COc1ccc(/C=C2\N=C(SC)NC2=O)cc1	Cl transport mod 16.2
COc1ccc(CCNC(=S)NCCc2c[nH]c3ccccc23)cc1	Lmaj promast 91
CCCN1C(=O)/C(=C2\SC(N3CCCCC3)=NC2=O)c2ccccc21	Lmaj promast 64
CCN(CC#CCC(O)(c1ccccc1)c1ccccc1)C(C)C	Lmaj promast 87.0
O=C(c1cc2c(s1)CCCC2)N1CCN(Cc2ccc3c(c2)OCO3)CC1	Lmaj promast 94 (no result: ROMK primary)
CCNc1nc(N2CCOCC2)nc(N(c2ccccc2)c2ccccc2)n1	none (no result: Cl transport mod)
Cc1c(-c2cc(C(=O)O)on2)cnn1C	none
CCc1ccc(C(O)(c2ccccc2OC)C(CN2CCOCC2)c2ccccc2)cc1 (stereo not drawn)	WT yeast gro inh 76.9
O=C(N/N=C/c1cn(CCOc2ccccc2)c2ccccc12)c1ccncc1	none
O=C(NCc1ccco1)/C(=C\c1cccnc1)NC(=O)c1ccccc1F	Lmaj promast 53
O=C1Nc2ccccc2N=C(c2ccccc2)c2ccccc21	none (no result: Diaphorase inh, ROMK primary, Lmaj promast, Diaph act CS, WT yeast gro inh)
O=C(/C=C/c1ccc(Cl)cc1)Nc1ccc(CN2CCOCC2)cc1	Lmaj promast 82 (no result: ROMK primary)
COc1ccc(-c2nn(-c3ccccc3)cc2/C=N/NC(=S)NC(C)C)cc1OC	Lmaj promast 61.3
COc1ccc(C(=O)Sc2ccc(Cl)cc2)cc1OC	Lmaj promast 54.3
COc1ccc(/C=C(/NC(=O)c2ccccc2)c2nc3ccccc3[nH]2)cc1OC	none (no result: ROMK primary)
CC(/C=N/NC(=O)c1cc(-c2ccccc2)nc2ccccc12)=C\c1ccco1	Lmaj promast 97.6 (no result: ROMK primary)
CC1(c2ccc3c(c2)OCO3)NC(=O)N(CC(=O)Nc2ccc(N3CCOCC3)cc2)C1=O (stereo not drawn)	none (no result: Cl transport mod)
Clc1nc(-c2cccnc2)nc2scc(-c3ccccc3)c12	WT yeast gro inh 77.0
COc1ccc(-n2c(C)cc(C(=O)NC3CCCCC3)c2C)cc1	none
C=C(C)COc1ccc(-c2[nH]ncc2Oc2ccc(OC)cc2)c(O)c1	none (no result: Diaphorase inh, ROMK primary, Lmaj promast, Diaph act CS, WT yeast gro inh)
COC(=O)c1ccc(N2C(=O)CC(SCC(=O)Nc3ccc(OC)cc3)C2=O)cc1 (stereo not drawn)	none (no result: Diaphorase inh, ROMK primary, Lmaj promast, Diaph act CS, WT yeast gro inh)
Fc1ccc(-c2csc3ncnc(Nc4ccc(N5CCOCC5)cc4)c23)cc1	Lmaj promast 65 (no result: ROMK primary)
CN(Cc1ccccc1)C(=O)COC(=O)c1ccc(S(=O)(=O)N(C)C)cc1	none
COc1ccc(-n2cc(-c3ccccc3)[n+]3c2CCCCC3)cc1	Lmaj promast 100.1
O=C(Nc1ccccc1)Nc1ccccc1C(=O)NCCCN1CCOCC1	none (no result: Diaphorase inh, ROMK primary, Lmaj promast, Diaph act CS, WT yeast gro inh)
CN(C)CCCN(C(=O)COc1ccccc1)c1nc2c(F)cccc2s1	none
O=C(NC(=S)Nc1ccccc1N1CCN(C(=O)c2ccccc2)CC1)c1cccs1	none (no result: Diaphorase inh, Lmaj promast, Diaph act CS, WT yeast gro inh)
Cc1c(N2C(=O)CS/C2=N\N=C\c2ccc(Cl)cc2)c(=O)n(-c2ccccc2)n1C	Lmaj promast 77 (no result: ROMK primary, Cl transport mod)
COCCCNCCOc1cc(C(C)C)ccc1C	Lmaj promast 91 (no result: ROMK primary, Cl transport mod)
CCn1c(SCC(=O)c2cc(C)n(C)c2C)nnc1-c1ccccc1	none
O=C(N/N=C\C=C\c1ccc2c(c1)OCO2)C1COc2ccccc2O1 (stereo not drawn)	Lmaj promast 65.3
Cc1ccc(O)c(CP(=O)(c2ccccc2)c2ccccc2)c1	Lmaj promast 84 (no result: ROMK primary)
COc1ccc(Cn2nnnc2C(c2cccs2)N2CCSCC2)cc1 (stereo not drawn)	none (no result: Cl transport mod)
COc1ccc(-c2c(=O)n(OCc3ccccn3)c3ccccc3[n+]2[O-])cc1OC	none (no result: ROMK primary)
Cc1ccccc1C1CC(=O)NC2=C1C(=O)CCC2 (stereo not drawn)	none
O=C(O)c1ccccc1-c1ccccc1C(=O)Nc1cccc(O)c1	none
COc1cc(C)c(NC(=S)Nc2ccc(Cl)c(Cl)c2)cc1OC	WT yeast gro inh 80 (no result: ROMK primary)
C=CCn1c(SCc2nc3cc(C(=O)OC)ccc3c(=O)[nH]2)nc2sc(CC)cc2c1=O	Lmaj promast 59
CCc1ccc2nc(SCC(=O)N3CCCCC3)c(C#N)cc2c1	none (no result: Diaphorase inh, ROMK primary, Diaph act CS)
COc1ccc(C2SCC(=O)N2c2nc3ccccc3s2)cc1 (stereo not drawn)	none
Cc1cccc(C(=O)O/N=C2/CC3CCC2(C)C3(C)C)c1 (stereo not drawn)	none
Cc1ccc(NC(=O)c2ccccc2NS(=O)(=O)c2ccc(F)cc2)cc1S(=O)(=O)N1CCCCC1	none
CCOC(=O)c1ccc(-c2ccc(C3Nc4ccccc4C(=O)N3O)o2)cc1 (stereo not drawn)	ROMK primary -3.8, Lmaj promast 98, Cl transport mod 7.1
COc1cc(S(=O)(=O)N(Cc2ccccn2)Cc2ccccc2Cl)ccc1-n1cnnn1	none (no result: ROMK primary)
O=C(Nc1ccc(S(=O)(=O)N2CCCC2)cc1)c1ccc(CN2CCc3ccccc3C2)cc1	Lmaj promast 90 (no result: ROMK primary)
O=C(Nc1nc2ccccc2[nH]1)c1cccs1	none
COc1cc2nc(NC(=O)c3ccc(Cl)cc3)[nH]c(=O)c2cc1OC	Lmaj promast 60 (no result: ROMK primary)
O=C(Nc1ccccc1)Nc1ccc(Cl)c([N+](=O)[O-])c1	Lmaj promast 53, WT yeast gro inh 82
N#C/C(=C\c1ccccc1)C(=O)Nc1nncs1	none (no result: Diaphorase inh, ROMK primary, Lmaj promast, Diaph act CS, WT yeast gro inh)
N#CC1=C2SCN(Cc3ccco3)CN2C(=O)CC1c1c(F)cccc1Cl (stereo not drawn)	Lmaj promast 75 (no result: ROMK primary, Cl transport mod)
CCOC(=O)c1c(N)sc(C(=O)Nc2ccccc2)c1C	Lmaj promast 58
Cc1cccc(-c2n[nH]c(=S)n2/N=C/c2ccc(C)o2)c1	none
O=C(Nc1ncccc1O)c1c(O)c2ccccc2[nH]c1=O	none (no result: Diaphorase inh, ROMK primary, Lmaj promast, Diaph act CS, WT yeast gro inh)
Cc1onc(-c2c(F)cccc2Cl)c1C(=O)Nc1nc2c(s1)CCCC2	Lmaj promast 58
CCCCc1ccc(/C=C2\C(=O)ON=C2c2ccccc2)s1	none
O=C(c1ccco1)N1CCN(S(=O)(=O)Cc2ccccc2Cl)CC1	none
Oc1cc2c(cc1C(c1ccc(Br)cc1)N1CCCC1)OCO2 (stereo not drawn)	Lmaj promast 73
O=C(N/N=C\c1ccc(Cl)s1)c1cccs1	Cl transport mod 19
COc1ccc(C)cc1NC(=O)c1ccccc1NS(=O)(=O)c1cccc2cccnc12	none (no result: ROMK primary)
Cc1cc(C)c(C)c(S(=O)(=O)N2CCCCC2C(=O)O)c1C (stereo not drawn)	none (no result: ROMK primary)

Screening data: PubChem BioAssay, several laboratories
